The record followed here is ChEMBL document CHEMBL3822453 (J Med Chem, 2016).

The source made the active and inactive calls. The rule behind the calls is not given here.

By IC50 is commonly meant the point on the concentration scale where inhibition reaches its midpoint. Usually inhibition stands for the percentage by which the read-out fell short of the control.

Data set [1] concerns the target T1, DNA repair protein RAD51 homolog 1 (Homo sapiens) (UniProt Q06609).
T1 sequence (whole entry): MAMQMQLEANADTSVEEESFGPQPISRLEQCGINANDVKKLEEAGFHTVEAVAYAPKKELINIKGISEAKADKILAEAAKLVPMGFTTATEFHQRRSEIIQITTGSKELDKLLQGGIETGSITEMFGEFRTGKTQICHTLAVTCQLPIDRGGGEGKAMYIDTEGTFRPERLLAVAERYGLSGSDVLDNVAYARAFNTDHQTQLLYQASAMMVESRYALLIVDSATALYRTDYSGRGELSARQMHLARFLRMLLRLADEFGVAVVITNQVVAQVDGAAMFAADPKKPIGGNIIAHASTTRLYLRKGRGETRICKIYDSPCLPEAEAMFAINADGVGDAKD
The settings on record: 5 to 100 uM.

Data set [2] addresses T2, DNA repair protein RAD51 homolog 1 (Homo sapiens, UniProt Q06609).
T2 sequence (Q06609 whole entry): T1 sequence (whole entry)
Put plainly: Inhibition of Escherichia coli BL21(DE3) expressing human N-terminal 6-histidine/Avi-tagged RAD51 binding to 5'-Alexa488-oligo-dT45 ssDNA preincubated for 40 mins followed by substrate addition measured after 40 mins by fluorescence polarization based microplate method. A digest of the protocol: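 Human RAD51 preincubated with compound in DMSO at 37 °C for 40 min, then 5'-Alexa488-oligo-dT45 added and incubated another 40 min at 37 °C. Buffer: 20 mM HEPES pH 7.5, 2 mM ATP, 10 mM MgCl2, 0.1 mM TCEP. IC50 from least-squares dose–response fits with standard error.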
(In fluorescence polarisation assays a small probe gives low polarisation when free and higher when bound to something large.)

Data set [3] deals with T2, DNA repair protein RAD51 homolog 1. Kind of data set: Inhibition of human N-terminal 6-histidine/Avi-tagged recombinant RAD51 expressed in Escherichia coli BL21(DE3) assessed as D-loop formation using 5'-32P-labeled 90-mer ssDNA as substrate preincubated for 10 mins followed by substrate addition with subsequent incubation with substrate for 5 mins measured after 20 mins in presence of supercoiled pRS306 dsDNA by agarose gel electrophoresis.

The target is the same in data set [4]. Put plainly: Inhibition of Escherichia coli BL21(DE3) expressing human N-terminal 6-histidine/Avi-tagged RAD51 binding to circular pRS306 virion ssDNA preincubated for 40 mins followed by ssDNA addition measured after 5 mins by agarose gel electrophoresis.
The target is the same in data set [5]. Put plainly: Effect on stabilization of Escherichia coli BL21(DE3) expressing human N-terminal 6-histidine/Avi-tagged RAD51-circular pRS306 virion ssDNA nucleoprotein filament at 30 uM after 40 mins in presence of NaCl by SYBR gold staining based agarose gel electrophoresis. It counts as ADME.
For data set [6] the target is unchanged. Kind of data set: Inhibition of RAD51-mediated homologous recombination in human HEK293-DR-GFP cells transfected with pCBASce expressing I-Sce-I after 24 hrs following transfection by 7-aminoactinomycin D staining based flow cytometry.
Data set [7] has the same target. Put plainly: Inhibition of Escherichia coli BL21(DE3) expressing human N-terminal 6-histidine/Avi-tagged RAD51 binding to 5'-Alexa488-oligo-dT45 ssDNA at 5 to 100 uM preincubated for 40 mins followed by substrate addition measured after 40 mins by fluorescence polarization based microplate method. Particulars: read-out: Imax. Put shortly:
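Human RAD51 preincubated with compound in DMSO at 37 °C for 40 min, then 5'-Alexa488-oligo-dT45 added and incubated another 40 min at 37 °C. Buffer: 20 mM HEPES pH 7.5, 2 mM ATP, 10 mM MgCl2, 0.1 mM TCEP. Final: 0.2 µM RAD51, 2.22 nM ssDNA, 30 mM NaCl, 4% DMSO. Fluorescence polarization read at 485/535 nm. IC50 from least-squares dose–response fits with standard error.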

Data set [8] has as its system HEK293. Put plainly: Induction of single strand annealing activity in human HEK293-SA-GFP cells transfected with pCBASce expressing I-Sce-I up to 40 uM at 24 hrs post transfection by 7-aminoactinomycin D staining based flow cytometry. The format is functional, cell-based. Put shortly: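 293-DR-GFP (HR) or 293-SA-GFP (SSA) reporter cells electroporated (325 V, 975 µF) with 37.5 µg/mL I-SceI plasmid pCBASce or empty pCAGGS control. Seeded in complete DMEM + 0.5% DMSO with compound added at transfection, grown out 24 h. Cells resuspended with 1 µg/mL 7-AAD for flow cytometry, dead/apoptotic cells gated out, GFP-positive fraction scored among live cells.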
For orientation: In flow cytometry, cells or beads pass a laser one at a time.

In data set [9] the target is T2, DNA repair protein RAD51 homolog 1. Put plainly: Inhibition of IR-induced RAD51 accumulation in HEK293-DR-GFP cells subnuclear foci at 20 uM after 8 hrs by fluorescence microscopy. It counts as cell-based. A digest of the protocol: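 293-DR-GFP cells grown on coverslips for 2 days, X-irradiated at 1.5 Gy/min, fixed after 0, 2, 4 or 8 h outgrowth. Paraformaldehyde fixation and Triton permeabilization. Stained with rabbit anti-RAD51 plus anti-RPA or anti-γH2AX, DAPI counterstain. At least 100 nuclei scored per condition.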

The subject of data set [10] is HEK293. Put plainly: Effect on RAD51 levels in cytosol of HEK293-DR-GFP cells at 20 uM after 8 hrs by Western blot analysis. It counts as ADME, cell-based. Particulars: human. Put shortly: (§1)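 Subconfluent 293-DR-GFP cells grown with compound for the indicated time. Fractionated at 4 °C: hypotonic buffer on ice 15 min (cytosol); pellet in hypotonic buffer + 0.5 M NaCl 15 min (soluble nuclear); RIPA extraction three times 5 min, insoluble pellet kept (chromatin). Fractions run on 10% SDS-PAGE, blotted to PVDF, probed with rabbit anti-RAD51 (1:2000) or anti-PCNA (1:1000), read by ECL.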
Background: A western blot detects proteins with antibodies after separation by electrophoresis.

Data set [11] has as its system HEK293. Put plainly: Effect on RAD51 levels in soluble nuclear fraction of HEK293-DR-GFP cells at 20 uM after 8 hrs by Western blot analysis. It counts as ADME, cell-based. Particulars: human, hek293, 8 h. Put shortly:
as §1

The subject of data set [12] is HEK293. Kind of data set: Effect on RAD51 levels in chromatin fraction of HEK293-DR-GFP cells at 20 uM after 8 hrs by Western blot analysis. It counts as cell-based. Particulars: human, hek293, 8 h. Put shortly: as §1
Data set [13] concerns the target T2, DNA repair protein RAD51 homolog 1. Put plainly: Effect on stabilization of Escherichia coli BL21(DE3) expressing human N-terminal 6-histidine/Avi-tagged RAD51-circular pRS306 virion ssDNA nucleoprotein filament at 100 uM after 40 mins in presence of NaCl by SYBR gold staining based agarose gel electrophoresis. The format is ADME.
The test system of data set [14] is Saccharomyces cerevisiae. Kind of data set: Inhibition of Saccharomyces cerevisiae RAD51 D-loop activity using 5'-32P-labeled 90-mer ssDNA as substrate up to 100 uM preincubated for 10 mins followed by substrate addition with subsequent incubation with substrate for 5 mins measured after 20 mins in presence of supercoiled pRS306 dsDNA by agarose gel electrophoresis. A digest of the protocol:
(§2)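 Yeast Rad51 (1 µM) with Rad52 (2 µM), or E. coli RecA (0.4 µM), preincubated with compound at 37 °C for 10 min. 32P 90-mer ssDNA added with 1 mM MgCl2 for 5 min, then supercoiled pRS306 with MgCl2 raised to 10 mM for 20 min. dsDNA step in 20 mM HEPES pH 7.5, 2 mM ATP, 10 nM ssDNA, 4.5 nM dsDNA. Read by agarose gel and phosphorimaging.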

The test system of data set [15] is Saccharomyces cerevisiae. Put plainly: Inhibition of Saccharomyces cerevisiae RAD52 D-loop activity using 5'-32P-labeled 90-mer ssDNA as substrate up to 100 uM preincubated for 10 mins followed by substrate addition with subsequent incubation with substrate for 5 mins measured after 20 mins in presence of supercoiled pRS306 dsDNA by agarose gel electrophoresis. A digest of the protocol: as §2

Another data set has as its system Escherichia coli. Kind of data set: Inhibition of Escherichia coli RecA D-loop activity using 5'-32P-labeled 90-mer ssDNA as substrate up to 100 uM preincubated for 10 mins followed by substrate addition with subsequent incubation with substrate for 5 mins measured after 20 mins in presence of supercoiled pRS306 dsDNA by agarose gel electrophoresis. A digest of the protocol: as §2

The next data set relates to U2OS. Kind of data set: Cytotoxicity against human U2OS cells assessed as cell survival treated with ionizing radiation followed by compound addition after 7 to 11 days by crystal violet staining based colony counting method. It counts as functional. Put shortly: (§3)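 Cells grown to subconfluence, X-irradiated at 1.5 Gy/min, trypsinized and seeded at 1000–1500 cells/well in complete medium with 0.5% DMSO plus compound at the indicated dose, kept through outgrowth. Incubated 7–11 days until colonies of ≥50 cells. Stained ≥30 min at room temperature in 6% glutaraldehyde + 0.5% crystal violet, then counted automatically. PC-3 grown in DMEM:F12 (1:1) with 10% FCS.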

For a further data set, the system named is PC-3. Put plainly: Cytotoxicity against human PC3 cells assessed as cell survival treated with ionizing radiation followed by compound addition after 7 to 11 days by crystal violet staining based colony counting method. The format is functional. A digest of the protocol: as §3
A further data set relates to MCF7. Put plainly: Cytotoxicity against human MCF7 cells assessed as cell survival treated with ionizing radiation followed by compound addition after 7 to 11 days by crystal violet staining based colony counting method. The format is functional. A digest of the protocol:
as §3

The target of data set [16] is T1, DNA repair protein RAD51 homolog 1 (Homo sapiens). Particulars: 40 uM.

In the case of `CN(C)c1ccc(-c2nc3cc(O)ccc3n3cccc23)cc1`, in data set [1], the Imax was 91%. In data set [2], `COc1ccc2c(c1)nc(-c1cccnc1)c1cccn12` registered an IC50 of over 100 µM. This compound also came in with an Imax in [1] of 74%. Regarding `COc1ccc2c(c1)nc(-c1ccc(N(C)C)cc1)c1cccn12`, the Imax in [1] came to 67%. With `c1ccc2c(-c3nc4ccccc4n4cccc34)cccc2c1`, the IC50 in data set [3] is over 100 µM.

Regarding `CN(C)c1ccc(-c2nc3cc(F)c(F)cc3n3cccc23)cc1`, the IC50 in data set [3] is over 100 µM. Take `O=[N+]([O-])c1cccc(-c2nc3ccccc3n3cccc23)c1`: the IC50 in data set [3] and in [2] was over 100 µM in each case.

On to `C1=C(c2nc3ccccc3n3cccc23)CCCC1`, for which, in data set [3], the IC50 was over 100 µM. The compound `c1ccc2c(c1)nc(-c1ccc(N3CCOCC3)cc1)c1cccn12` displayed an IC50 in data set [2] of over 100 µM. Also, in data set [1], the Imax is 68%. On to `Oc1ccc(-c2nc3ccccc3n3cccc23)cc1`, for which the IC50 in data set [3] and in data set [2] was over 100 µM throughout. In the case of `O=C1C(Cl)=C(N2CCOCC2)C(=O)N1c1ccc(Cl)c(Cl)c1`, the results for the Activity entry in data set [4] and in data set [5] were “Dose-dependent effect” and “Active”, respectively. Take `COc1ccc2c(c1)NC(c1ccc(N(C)C)cc1)c1cccn1-2` (stereo in doubt; 1) [listing 1 of 2 here]: the IC50 turned out to be 21.3 µM in data set [3] and 13.1 µM in [6]. Besides, the Emax in [7] came to 33%.

The compound `Oc1ccc2c(c1)nc(-c1cccnc1)c1cccn12` showed an Imax in [1] of 53%.

For `CN(C)c1ccc(-c2nc3cc(F)ccc3n3cccc23)cc1`, the IC50 in [3] was over 100 µM. As to `c1ccc2c(c1)nc(-c1ccncc1)c1cccn12`, the IC50 in data set [2] was over 100 µM. The same measure, in the same setting: the same measure for `Nc1cccc(-c2nc3ccccc3n3cccc23)c1`: over 100 µM.

As for `CCNc1ccc(-c2nc3ccccc3n3cccc23)cc1`, the result with HEK293 [8] was inactive. Also, in data set [9], the “inhibition (INH)” value is “Not Active”. Besides, the Activity entry with HEK293 [10] was “Non-toxic”; in the data set on HEK293 [11], “Non-toxic”; in the data set with HEK293 [12], “Non-toxic”; in [13], “Not Active”; in [5], “Not Active”. The inhibition entry in the data set on Saccharomyces cerevisiae [14], in the data set on Saccharomyces cerevisiae [15] and in the data set on Escherichia coli was “inactive” in each case. The result with U2OS, in the data set with PC-3 and in the data set on MCF7 was Active. The compound further showed an Imax in [1] of 91%. Turning to `COc1ccc2c(c1)nc(-c1ccc([N+](=O)[O-])cc1)c1cccn12`, in data set [3], the IC50 was over 100 µM. Turning to `COc1ccc2c(c1)NC(c1ccc(N(C)C)cc1)c1cccn1-2` (racemic), in [1], the Imax was found to be 17%. For `c1ccc2c(c1)nc(-c1ccc(N3CCCC3)cc1)c1cccn12`, the IC50 in data set [3] is over 100 µM.

In the case of `FC(F)(F)Oc1ccc(-c2nc3ccccc3n3cccc23)cc1`, the IC50 in data set [3] was over 100 µM. Take `COc1ccc2c(c1)nc(-c1ccc(O)cc1)c1cccn12`: the Imax in data set [1] stood at 13%.

On to `COc1ccc2c(c1)nc(-c1ccc(N)cc1)c1cccn12`, for which, in data set [1], the Imax amounted to 100%. Compound `COc1ccc2c(c1)NC(c1ccc(N(C)C)cc1)c1cccn1-2` (stereo in doubt; 1) [listing 2 of 2 here] showed an Imax in data set [1] of 74%. Besides, the inhibition in data set [16] was 83%.

`O=[N+]([O-])c1ccc(-c2nc3cc(O)ccc3n3cccc23)cc1`: the IC50 in [3] was over 100 µM.

For `O=[N+]([O-])c1ccc(-c2nc3ccccc3n3cccc23)cc1`, the IC50 in [3] and in [2] was over 100 µM in each case.
